PP1 counter: PP1-alpha (human) inhibition in PP5 counter-screen | purified PP1alpha, OMFP fluorescence | inhibition, % at 6.7 µM | 0.9% of 320,000 active | AID 2235;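 active means inhibition above the mean inhibition of all tested compounds plus 3 SD, computed separately for each screening campaign, cut at about 15% in these data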
Apaf-1 inh: blocks human Apaf-1 apoptosome activity | O14727 | reconstituted apoptosome caspase-3 activity, DEVD-Rh110 fluorescence | inhibition, % at 20 µM | 0.71% of 330,000 active | AID 489030; active means inhibition of at least 40% at 20 µM
Target sequence (O14727 whole entry, looked up): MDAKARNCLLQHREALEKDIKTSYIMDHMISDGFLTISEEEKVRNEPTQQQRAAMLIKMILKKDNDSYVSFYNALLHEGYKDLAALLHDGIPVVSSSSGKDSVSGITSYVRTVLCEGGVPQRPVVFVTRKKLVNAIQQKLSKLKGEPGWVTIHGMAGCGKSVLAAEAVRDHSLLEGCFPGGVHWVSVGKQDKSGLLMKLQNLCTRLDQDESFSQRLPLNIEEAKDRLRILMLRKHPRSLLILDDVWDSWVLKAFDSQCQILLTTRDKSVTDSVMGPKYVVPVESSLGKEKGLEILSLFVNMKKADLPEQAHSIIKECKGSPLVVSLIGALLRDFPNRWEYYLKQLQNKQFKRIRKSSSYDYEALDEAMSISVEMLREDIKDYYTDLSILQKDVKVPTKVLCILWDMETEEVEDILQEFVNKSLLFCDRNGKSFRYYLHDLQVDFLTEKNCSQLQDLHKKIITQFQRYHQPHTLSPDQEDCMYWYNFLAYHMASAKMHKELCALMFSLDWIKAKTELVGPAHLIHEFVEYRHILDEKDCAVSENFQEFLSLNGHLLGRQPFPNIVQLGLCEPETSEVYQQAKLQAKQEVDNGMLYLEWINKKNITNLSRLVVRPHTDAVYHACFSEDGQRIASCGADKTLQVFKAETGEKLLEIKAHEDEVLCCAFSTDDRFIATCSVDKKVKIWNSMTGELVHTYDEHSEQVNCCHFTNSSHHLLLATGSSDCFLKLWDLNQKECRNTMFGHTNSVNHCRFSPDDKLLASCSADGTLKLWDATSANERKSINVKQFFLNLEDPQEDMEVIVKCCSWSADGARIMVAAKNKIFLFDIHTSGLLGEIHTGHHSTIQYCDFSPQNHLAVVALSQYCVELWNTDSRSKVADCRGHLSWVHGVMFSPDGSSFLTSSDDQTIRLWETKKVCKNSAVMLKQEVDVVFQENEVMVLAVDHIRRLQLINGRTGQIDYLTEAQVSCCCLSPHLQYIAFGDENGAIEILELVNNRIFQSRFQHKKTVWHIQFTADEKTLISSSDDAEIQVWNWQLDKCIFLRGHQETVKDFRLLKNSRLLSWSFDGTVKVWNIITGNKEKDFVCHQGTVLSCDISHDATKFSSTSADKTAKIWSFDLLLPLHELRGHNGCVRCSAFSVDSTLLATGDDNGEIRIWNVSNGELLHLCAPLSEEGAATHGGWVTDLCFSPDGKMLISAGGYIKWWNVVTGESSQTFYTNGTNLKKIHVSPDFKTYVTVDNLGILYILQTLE
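Material: cell-free apoptosome with Apaf-1, procaspase-3 and caspase-9; Buffer or medium: Hepes pH 7.5 with detergent and BSA; Reagent: cytochrome c trigger plus (Z-DEVD)2-Rh110 caspase-3 substrate; Times: compound with Apaf-1, dATP, procaspase-3 30 min, then 50 min reaction, room temperature; Technique: Rh110 fluorescence intensity.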
GSTO1 inh: blocks human GSTO1 in RBBP9 counter-screen | P78417 | recombinant GSTO1, activity-based probe fluorescence polarization | inhibition, % at 5.96 µM | 1.1% of 300,000 active | AID 1974;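 active means inhibition above the campaign mean inhibition plus 3 SD, cut at about 35% in these data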
PP5 primary: inhibitors of human protein phosphatase 5 (PP5); P53041; purified PP5c, OMFP substrate fluorescence; inhibition, % at 6.7 µM; 0.18% of 320,000 active; AID 1987;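 active means inhibition above the campaign's mean inhibition across all tested compounds plus 3 SD, cut at about 9.5% in these data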
TDP2 absorb: blocks human TDP2 phosphodiesterase activity | O95551 | recombinant TDP2, T5PNP hydrolysis, p-nitrophenol absorbance 415 nm | inhibition, % at 12.8 µM | 0.34% of 370,000 active | AID 720702;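 active means inhibition above the mean of all tested compounds plus 3 SD, set per campaign, cut at about 25% in these data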
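Test system: Human TDP2 enzyme | Reagent: 5 mM T5PNP | Compound dosing: 12.8 µM single point, 1% DMSO | Incubation: Enzyme reaction with compound for 2 h at 37 °C | Technique: p-Nitrophenol epi absorbance | Read-out: % inhibition relative to enzyme-containing and enzyme-free wells | Benchmarks: High control without enzyme, low control DMSO plus TDP2 | Replicates: Singlicate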
Apaf-1 inh conf2: confirmation of Apaf-1 inhibitors; shares compounds with Apaf-1 inh; reconstituted apoptosome, caspase-3 DEVD-Rh110 fluorescence; inhibition, % at 20 µM; 25% of 1,800 active;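 active means mean inhibition of at least 40% at 20 µM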
Rh110 interf inh: counter-screen for Apaf-1 inhibitors: fluorescence interference | Rh110 fluorescence interference, quenched caspase reaction | shares compounds with Apaf-1 inh | 1,800 tested, under 10 active | activation (fluorescence interference), % at 20 µM;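 active means signal rise of 40% or more at 20 µM, treated as a fluorescence artifact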
Fluor interf inh: shows fluorescence interference in the Apaf-1 inhibitor assay format; shares compounds with Apaf-1 inh; fluorescence interference counterscreen, Apaf-1 assay format; IC50, µM; 460 tested, under 10 active; call rule not given here
Hits are given with their value; . = inactive; / = no result shown. In the library only some 2.1% were active in any assay of this set; here they are far more common.

SMILES	PP1 counter	Apaf-1 inh	GSTO1 inh	PP5 primary	TDP2 absorb	Apaf-1 inh conf2	Rh110 interf inh	others
Cc1cccc2nc(-c3ccco3)c(Nc3ccccc3)n12	.	.	.	.	.	/	/
Cc1cc2cc(CNS(=O)(=O)c3ccccc3)ccc2n1C	.	60.9	.	.	.	.	.
CC1=C(CC(=O)c2ccccc2)C(=O)c2ccccc2C1=O	.	45	51	.	.	40	.	Fluor interf inh=.
CN(C)CCN(C(=O)c1cccc2ccccc12)c1nc2cc3c(cc2s1)OCO3	.	51.8	.	.	.	.	.
O=C(NCc1ccncc1)C(=O)NCc1ccncc1	.	.	.	.	.	/	/
O=C(CN1CCc2onc(-c3ccc(-n4cc(-c5ccccc5)nn4)cc3)c2C1=O)N1CCOCC1	/	/	/	/	.	/	/
N=c1c(C(=O)NCc2ccco2)cc2c(=O)n3ccccc3nc2n1Cc1ccccc1	.	.	.	.	.	/	/
Cc1cc2c(s1)c1cnn(-c3ccccc3)c(=O)c1n2C	/	.	/	/	.	/	/
COc1cccc(-c2sc3ccc(OC)cc3c2-c2ccc(OCCN3CCCC3)cc2)c1	/	70	/	/	/	.	.
Cc1sc2ncnc(N3CCC(C(=O)Nc4ccc(Cl)c(Cl)c4)CC3)c2c1C	.	41.5	/	.	.	.	.
CC(=O)Nc1ccc(NC(=O)C2C3C=CC(C3)C2C(=O)O)cc1 (centres undefined)	.	.	.	.	.	/	/
Cc1ccn2c(NC3CCCCC3)c(-c3cccc(SC4CCCCC4)c3)nc2c1	/	40.4	/	/	.	.	.
CCN1CCN(c2ccc(S(=O)(=O)N3CCCCC3)cc2NC(=O)COc2ccc(Cl)c(C)c2)CC1	.	45	.	.	.	.	.
CC(=O)Nc1ccc2c(c1)N(C(=O)CN(C)C)c1ccccc1CC2	.	42.6	.	.	.	.	.
CCn1c(=O)c2cc(C(=O)N(C)c3cc(C)ccc3OC)sc2c2ccccc21	.	53.4	.	.	.	.	.
C1CCC(C(CC2CCCCN2)C2CCCCC2)CC1 (centres undefined)	.	61	.	.	.	.	.
COc1ccc(-c2nc(NC(=O)c3ccccc3)sc2-c2ccc([N+](=O)[O-])cc2)cc1	.	.	.	.	.	/	/
CN(C)CC(=O)N[C@@H]1C[C@@H]2O[C@@H](CO)CC[C@@H]2O[C@@H]1CCc1ccc(C#Cc2ccccc2)cc1	/	/	/	/	.	/	/
O=C1CNC(=S)N1CCOc1ccccc1	.	.	.	.	.	/	/
CCOC(=O)c1c(C)[nH]c(C(=O)OCC(=O)NCc2ccccc2)c1C	/	.	/	/	.	/	/
O=C(CSc1nnc(-c2cccs2)o1)Nc1cc(Cl)cc(Cl)c1	/	/	/	/	.	/	/
COc1ccc(/C=N/NC(=O)c2nn(-c3ccccc3)c(=O)c3c(N)scc23)cc1	.	60.5	53.4	.	.	40.2	.	Fluor interf inh=.
Cc1ccc(C)n1-c1cc([N+](=O)[O-])ccc1-n1ccnc1	.	.	.	.	.	/	/
CC(NCc1ccc(OCc2ccc(Cl)cc2)cc1)C(O)c1ccccc1 (centres undefined)	.	41	.	.	.	.	.
CCCCCc1cc(=O)oc2c(C(CCN3CCCC3)c3cc(OC)c(OC)c(OC)c3)c(OC)cc(OC)c12 (centres undefined)	.	49.7	.	.	.	.	.
N#Cc1ccc(OC[C@@H](O)CN2CCC(C(O)(c3ccccc3)c3ccccc3)CC2)cc1	/	/	/	/	.	/	/
COc1ccc(-n2c(N)c(C(=O)NCc3ccco3)c3nc4ccccc4nc32)c(OC)c1	.	64.7	37.0	.	.	.	.
O=C(c1ccc2nc(-c3ccco3)c(-c3ccco3)nc2c1)N1CCN(c2ccccc2)CC1	.	40	.	.	.	.	.
CCCn1c(=O)c(C(=O)NNC(=O)c2ccc(Cl)cc2Cl)c(O)c2ccccc21	.	.	.	.	.	/	/

High-throughput results as filed in PubChem BioAssay.
